Results taken from PMC4031611 (Nature chemistry, 2014).
Peptide text beside a SMILES is read from it. * marks the point of attachment. Cbz = O=C(OCc1ccccc1)*; CH2F = FC*

Columns and labels:
[1] = test system: HeLa tumor lysates; assay: HPLC analysis of C-SNAF reaction in tumor lysates; type: in vivo, mouse; details: C-SNAF 5 μM, 24 h incubation with tumor lysate, 675 nm
[2] = Stability in mouse serum by HPLC; type: in vitro ADME
[3] = test system: lysate of apoptotic HeLa cells; assay: HPLC analysis of C-SNAF reaction in apoptotic cell lysate; type: cell-based, human; details: C-SNAF 5 μM, overnight, 37 °C
[4] = test system: DOX-treated HeLa cells; assay: Epifluorescence microscopy of DOX-treated HeLa cells; type: cell-based, human; details: for cell labeling efficiency: 24 h, HeLa
[5] = test system: lysate of apoptotic MDA-MB-231 cells; assay: HPLC analysis of C-SNAF reaction in apoptotic cell lysate; type: cell-based, human; details: C-SNAF 5 μM, overnight, 37 °C
[6] = Blood circulation and biodistribution in healthy nude mice; type: in vivo, mouse; details: 5 nmol i.v.
[7] = test system: subcutaneous HeLa tumors in female nude mice; assay: In vivo fluorescence imaging of DOX-induced tumor apoptosis; design: species or system mouse
How it was run: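 HeLa s.c. xenografts in female nu/nu mice given DOX 8 mg/kg or saline i.v. every 4 days, three times. Two days after the last dose, probe (5 nmol in saline) given i.v. and imaging started immediately: hyperspectral imager, 635±25 nm excitation, 675 nm long-pass emission, 670–900 nm collected. Cy5.5 unmixed from autofluorescence; tumor ROI intensity expressed as percent difference from saline group. Same animals also imaged after a single DOX dose.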

[8] = test system: STS-induced apoptotic HeLa cells; assay: Flow cytometry of STS-induced apoptotic HeLa cells labelled with probe; type: cell-based, human
How it was run: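 HeLa cells made apoptotic with staurosporine, or left viable, then incubated with probe (2 μM), with or without Z-VAD-fmk pretreatment (50 μM). Co-stained with a fluorescent caspase inhibitor (FLICA) as the apoptosis marker. Flow cytometry gated into four quadrants by FLICA and Cy5.5 positivity; Cy5.5 fluorescence compared between apoptotic and viable cells.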

[9] = biological target: T1, recombinant human caspase-3 (Homo sapiens, UniProt P42574); assay: Caspase-3-mediated macrocyclization in vitro, HPLC assay; type: biochemical; details: probe 25 μM, caspase-3 4.9 × 10^−3 U/ml, 37 °C
T1 sequence (P42574 29-175 limits assumed): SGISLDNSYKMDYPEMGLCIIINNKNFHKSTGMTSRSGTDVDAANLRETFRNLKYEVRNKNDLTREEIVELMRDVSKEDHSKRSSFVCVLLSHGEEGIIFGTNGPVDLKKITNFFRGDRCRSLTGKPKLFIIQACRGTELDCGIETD
T1 sequence (P42574 176-277 limits assumed): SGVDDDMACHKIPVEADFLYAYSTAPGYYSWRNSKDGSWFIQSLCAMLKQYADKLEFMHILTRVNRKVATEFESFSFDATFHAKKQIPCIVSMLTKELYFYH

[10] = test system: STS-induced apoptotic HeLa cells; assay: Epifluorescence microscopy of STS-treated HeLa cells; type: cell-based, human; details: for cell labeling efficiency: then C-SNAF 2 µM 24 h, HeLa
[11] = test system: caspase-3/7 activity in HeLa tumor lysates; assay: Caspase-Glo 3/7 assay in tumor lysates; type: in vivo, mouse; details: 3X DOX 8 mg/kg i.v., Caspase-Glo 3/7, n = 4
[12] = test system: HeLa tumor xenograft; assay: Chemotherapy mouse model, tumor size; type: in vivo
How it was run: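 Female nu/nu mice, 6 weeks old, given 2 million HeLa cells s.c. in the shoulders in 50% Matrigel/supplemented DMEM. Tumors grown to 0.7–0.9 cm on one aspect (about 10–15 days), then given DOX 8 mg/kg or saline i.v. every 4 days, three times. Body weight and caliper width/length recorded every other day; volume = (length × width²)/2.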

CCSSC[C@@H](NC(=O)[C@H](CC(=O)O)NC(=O)[C@@H](NC(=O)[C@H](CCC(=O)O)NC(=O)[C@H](CC(=O)O)NC(C)=O)C(C)C)C(=O)N[C@@H](CCCCNC(=O)CCCCCN1C(=CC=CC=CC2=[N+](CC)c3ccc4c(S(=O)(=O)[O-])cc(S(=O)(=O)O)cc4c3C2(C)C)C(C)(C)c2c1ccc1c(S(=O)(=O)O)cc(S(=O)(=O)O)cc21)C(=O)Nc1ccc2nc(C3=N[C@@H](C(=O)NCCCOc4ccc5nc(C#N)ccc5c4)CS3)sc2c1 [C-SNAF]
amount of C-SNAF-cycl in DOX-treated relative to saline-treated tumor lysates (HPLC) [1]: significantly greater amount of C-SNAF-cycl | half-life [2]: > 6 h | conversion of C-SNAF to C-SNAF-cycl [3]: more than 90% | cell labeling efficiency ([4]; DOX 1 μM co-incubated with C-SNAF 2 µM): 9% | cell labeling efficiency ([4]; DOX 5 μM co-incubated with C-SNAF 2 µM): 92% | enhancement in cell labeling efficiency ([4]; DOX 1 to 5 μM): approximately 10 fold | conversion of C-SNAF to C-SNAF-cycl [5]: more than 90% | time of nearly complete elimination from the body [6]: ≤ 12 h | blood half-life ([6]; Cy5.5 fluorescence of blood, n = 5): 1.0 ± 0.45 h | increase in tumor fluorescence signal, DOX-treated compared to saline-treated mice ([7]; 5 nmol i.v., 3X DOX 8 mg/kg, by 4 h, n = 5): 1.6 fold | time of maximum tumor fluorescence after administration ([7]; 5 nmol i.v., n = 5): 1 h | tumor fluorescence relative to saline-treated mice ([7]; after single dose of DOX (1X DOX), 2 h after C-SNAF, n = 4): moderate increase in tumor fluorescence | tumor fluorescence relative to saline and 1X DOX ([7]; after third round of DOX, same animals, n = 4): significant fluorescence enhancement | uptake in untreated viable HeLa cells ([8]; probe 2 μM, 24 h, Cy5.5 fluorescence): low uptake | increase in Cy5.5 fluorescence of FLICA-positive apoptotic cells relative to viable cells ([8]; probe 2 μM, 24 h, STS 2 μM 4 h, HeLa): ~13 fold | conversion to C-SNAF-cycl after 6 h [9]: nearly completely converted to C-SNAF-cycl | cell labeling efficiency ([10]; STS 0.5 μM 4 h): 23% | cell labeling efficiency ([10]; STS 2 μM 4 h): 90% | enhancement in cell labeling efficiency ([10]; STS 0.5 to 2 μM): approximately 4 fold | labeling of apoptotic cells (fluorescence microscopy, words) ([10]; probe 2 µM, 24 h, STS-treated HeLa cells): Efficient labeling

COc1cccc2c1C(=O)c1c(O)c3c(c(O)c1C2=O)C[C@@](O)(C(=O)CO)C[C@@H]3O[C@H]1C[C@H](N)[C@H](O)[C@H](C)O1 [DOX, doxorubicin]
increase in caspase-3/7 activity, DOX-treated relative to saline-treated tumors [11]: 1.9 fold | tumor size change ([12]; following 1X DOX 8 mg/kg i.v.): no significant size difference | tumor size change ([12]; following the third round of DOX 8 mg/kg i.v.): significant size reduction

COC(=O)C[C@H](NC(=O)[C@H](C)NC(=O)[C@@H](NC(=O)OCc1ccccc1)C(C)C)C(=O)CF [Z-VAD-fmk, reference compound] (Cbz-Val-Ala-Asp(OMe)-CH2F)
effect of caspase inhibitor on labeling by C-SNAF ([8]; Z-VAD-fmk 50 μM, 30 min before C-SNAF 2 μM, STS-treated HeLa): abrogated
